Molecules are shown by their SMILES.

One experiment concerns Rattus norvegicus. In words: Ability to protect Sprague-Dawley male rats against maximal electroshock-induced seizures (MES) intraperitoneally. Inhibition at 25 mg/kg. In kind it is functional. To be noted: ip, route intraperitoneal. In outline: (§1)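 Male Sprague-Dawley rats dosed with compound as a solution or fine dispersion in water or 5% methylcellulose, then given maximal electroshock. Protection means abolition of the hind-limb extensor component.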
On the technique in general: Protection in the maximal electroshock model is a classic sign of anticonvulsant action.
With `CC(C)N(C)c1ncnc2c1ncn2Cc1ccccc1`, 25 mg/kg produced 17% inhibition in vivo.
Regarding `c1ccc(Cn2cnc3c(N4CCC4)ncnc32)cc1`, the inhibition in vivo at 25 mg/kg is 17%.
`COc1ccc(Cn2cnc3c(N(C)C)ncnc32)cc1` displayed an inhibition in vivo at 25 mg/kg of 0%.
Same read-out and setting: to `CN(C)c1ncnc2c1ncn2Cc1ccccc1Cl` belongs 84%.
The same measure, in the same setting: to `CN(C)c1ncnc2c1ncn2Cc1cccc([N+](=O)[O-])c1` belongs 17%; to `CN(C)c1ncnc2c1ncn2Cc1ccc(F)cc1`, 33%; to `C[C@H](c1ccccc1)n1cnc2c(N(C)C)ncnc21`, 33%.
`C[C@@H](c1ccccc1)n1cnc2c(N(C)C)ncnc21` yielded an inhibition in vivo at 25 mg/kg of 33%.
`Oc1ncnc2c1ncn2Cc1ccccc1` came in with an inhibition in vivo at 25 mg/kg of 17%.
As to `CN(C)c1ncnc2c1ncn2CC1CCCCC1`, the inhibition in vivo at 25 mg/kg worked out at 0%.
`c1ccc(Cn2cnc3c(Nc4ccccc4)ncnc32)cc1` gave an inhibition in vivo at 25 mg/kg of 0%.
Still for that read-out and setting: in the case of `Cc1ccc(Cn2cnc3c(N(C)C)ncnc32)cc1` it was 0%; in that of `CN(C=O)c1ncnc2c1ncn2Cc1ccccc1`, 0%.
With `CN(C)c1ncnc2c1ncn2Cc1ccc(Cl)c(Cl)c1`, the inhibition in vivo at 25 mg/kg turned out to be 0%.
For `CN(C)c1ncnc2c1ncn2Cc1cccc(OCc2ccccc2)c1`, the inhibition in vivo at 25 mg/kg came to 33%.
`OCCNc1ncnc2c1ncn2Cc1ccccc1`: testing at 25 mg/kg gave an inhibition in vivo of 84%.
`CN(C)c1ncnc2c1ncn2Cc1cccc(O)c1` showed an inhibition in vivo at 25 mg/kg of 0%.
As for `CN(C)c1ncnc2c1ncn2Cc1ccc(Cl)cc1`, the inhibition in vivo at 25 mg/kg is 0%.
As for `CN(C)c1ncnc2c1ncn2Cc1ccc(C#N)cc1`, 25 mg/kg produced 0% inhibition in vivo.
In the case of `COc1ccccc1Cn1cnc2c(N(C)C)ncnc21`, the inhibition in vivo at 25 mg/kg worked out at 0%.
The molecule `CN(C)c1ncnc2c1ncn2CCc1ccccc1` registered an inhibition in vivo at 25 mg/kg of 33%.
Take `CN(C)c1ncnc2c1ncn2Cc1ccc([N+](=O)[O-])cc1`: testing at 25 mg/kg gave an inhibition in vivo of 0%.
On to `CN(c1ncnc2c1ncn2Cc1ccccc1)C1CCCC1`, for which the inhibition in vivo at 25 mg/kg stood at 17%.
As for `CN(C)c1ncnc2c1ncn2Cc1cccc(C#N)c1`, the inhibition in vivo at 25 mg/kg stood at 17%.
`CN(C)c1ncnc2c1ncn2C`: the inhibition in vivo at 25 mg/kg came to 33%.
The molecule `CN(C)c1ncnc2c1ncn2Cc1ccc(O)cc1` yielded an inhibition in vivo at 25 mg/kg of 0%.
Still for that read-out and setting: to `CSc1ncnc2c1ncn2Cc1ccccc1` [9-BENZYL-6-METHYLSULFANYL-9H-PURINE] belongs 30%; to `Nc1ncnc2c1ncn2Cc1ccccc1` [9-BENZYL-9H-ADENINE], 33%; to `c1ccc(Cn2cnc3cncnc32)cc1` [9-BENZYL-9H-PURINE], 33%.

The subject of the next experiment is Rattus norvegicus. In words: Ability to protect Sprague-Dawley male rats against maximal electroshock-induced seizures (MES) per orally; Inhibition at 25 mg/kg. In kind it is functional. The conditions noted are these: po. In outline: as §1
In turn, `OCCNc1ncnc2c1ncn2Cc1ccccc1` showed an inhibition in vivo at 25 mg/kg of 17%.

Another experiment deals with Rattus norvegicus. In words: Ability to protect Sprague-Dawley male rats against maximal electroshock-induced seizures (MES) intraperitoneally; Inhibition at 12.5 mg/kg. To be noted: ip, route intraperitoneal. In kind it is functional. An outline of the steps:
as §1
For the molecule `CN(C)c1ncnc2c1ncn2-c1ccccc1`, 12.5 mg/kg produced 0% inhibition in vivo.

In the next experiment the test system is Rattus norvegicus. As to the kind of experiment: Protective effects in maximal electroshock induced seizures in rats following i.p. administration. In kind it is functional. The conditions noted are these: ip. In outline: (§2)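 Male Sprague-Dawley rats, compound given orally or ip as a solution or fine dispersion in water or 5% methylcellulose before maximal electroshock. ED50 is the dose protecting 50% against hind-limb extension, by the Miller–Tainter method. Either ≥12 animals per dose at four doses (with standard error) or three doses with six animals per point.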
Consider `CN(C)c1ncnc2c1ncn2Cc1cccs1`, for which the ED50 was found to be 10 mg/kg.
On to `Cc1ccccc1Cn1cnc2c(N(C)C)ncnc21`, for which the ED50 came to 9 mg/kg. This ED50 and that of the molecule before are within 1.5-fold of each other.
In the case of `CCN(C)c1ncnc2c1ncn2Cc1ccccc1`, it took a dose of 8 mg/kg to reach the 50% effect level (ED50).
On the same count and under the same terms, in the case of `CN(C)c1ncnc2c1ncn2Cc1ccc(N)cc1` it was 25 mg/kg; in that of `CN(C)c1ncnc2c1ncn2Cc1cccc(I)c1`, 11 mg/kg.
As to `CN(C)c1ncnc2c1ncn2Cc1cccc(Cl)c1`, the ED50 was determined as 4.5 mg/kg.
For the molecule `CN(C)c1ncnc2c1ncn2Cc1ccco1`, the 50% effect level (ED50) was put at a dose of 18 mg/kg.
On the same count and under the same terms, in the case of `CN(C)c1ncnc2c1ncn2Cc1cc(Cl)cc(Cl)c1` it was 7 mg/kg.
As for `CNc1ncnc2c1ncn2Cc1ccccc1`, the ED50 is 5 mg/kg. This ED50 and that of the molecule before are within 1.5-fold of each other.
Consider `CN(C)c1ncnc2c1ncn2Cc1ccccc1`, for which the ED50 came out at 6 mg/kg.
Regarding `CN(C)c1ncnc2c1ncn2Cc1ccccc1F`, it took a dose of 8.8 mg/kg to reach the 50% effect level (ED50).
The same measure, in the same setting: to `CN(C)c1ncnc2c1ncn2Cc1cccc(F)c1` belongs 8.4 mg/kg.
In turn, `Cc1cccc(Cn2cnc3c(N(C)C)ncnc32)c1` had an ED50 of 25 mg/kg.
`c1ccc(Cn2cnc3c(NC4CC4)ncnc32)cc1` yielded an ED50 of 8.6 mg/kg.
In turn, `CN(C)c1ncnc2c1ncn2Cc1ccccc1[N+](=O)[O-]` had an ED50 of 25 mg/kg.
Consider `CN(C)c1ncnc2c1ncn2Cc1ccccc1N`, for which the median effective dose (ED50) was determined as 20 mg/kg. The ED50 values of the last two molecules are within 1.5-fold of each other.
`CN(C)c1ncnc2c1ncn2Cc1cccc(C(F)(F)F)c1` had an ED50 of 12 mg/kg.
In the case of `CN(C)c1ncnc2c1ncn2Cc1cccc(Br)c1`, the ED50 is 13 mg/kg.
`COc1cccc(Cn2cnc3c(N(C)C)ncnc32)c1` gave an ED50 of 12.5 mg/kg. The ED50 values of the last two molecules are within 1.5-fold of each other.
Still for that read-out and setting: to `COc1ncnc2c1ncn2Cc1ccccc1` [9-BENZYL-6-METHOXY-9H-PURINE] belongs 10 mg/kg.
`O=C1NC(=O)C(c2ccccc2)(c2ccccc2)N1` [PHENYTOIN] displayed an ED50 of 9.6 mg/kg.

The species entered for another experiment is Rattus norvegicus. As to the kind of experiment: Ability to protect Sprague-Dawley male rats against maximal electroshock-induced seizures (MES) perorally. To be noted: po. In kind it is functional. In outline: as §2
On to `CCN(C)c1ncnc2c1ncn2Cc1ccccc1`, for which the ED50 came to 30 mg/kg.
Consider `CN(C)c1ncnc2c1ncn2Cc1cccc(Cl)c1`, for which the ED50 came out at 18 mg/kg.
In the case of `CNc1ncnc2c1ncn2Cc1ccccc1`, the ED50 stood at 12 mg/kg.
On to `CN(C)c1ncnc2c1ncn2Cc1ccccc1`, for which the ED50 is 12 mg/kg.
Regarding `COc1ncnc2c1ncn2Cc1ccccc1` [9-BENZYL-6-METHOXY-9H-PURINE], the median effective dose (ED50) stood at 21 mg/kg.
`O=C1NC(=O)C(c2ccccc2)(c2ccccc2)N1` [PHENYTOIN]: the 50% effect level (ED50) was put at a dose of 20 mg/kg. This ED50 and that of the molecule before are within 1.5-fold of each other.

Usually inhibition in vivo stands for the drop in the measured response relative to a control, in per cent. The low end stands for a response near the control, the high end for a response far below the control. The term ED50 denotes the dose at which the effect has come halfway, by size or by number of responders. Low readings indicate an effect at a small dose, high ones a need for a large dose.
